Source: PubChem (several laboratories)
MBD2 inh = inhibitors of MBD2 binding to methylated DNA, primary screen, biochemical, TR-FRET, DNA-binding domain, human; 0.31% of 370,000 active; inhibition, % at 4.4 µM; MBD2 binding to methylated oligonucleotide; Methyl-CpG-binding domain protein 2 (Homo sapiens), Q9UBB5; in the data active = inhibition above about 13%
TDP2 absorb = human TDP2 enzyme inhibitors, primary screen, biochemical, epi absorbance, recombinant enzyme | Tyrosyl-DNA phosphodiesterase 2 (Homo sapiens), O95551 | T5PNP hydrolysis, p-nitrophenol absorbance 415 nm | inhibition, % at 12.8 µM | 0.34% of 370,000 active;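 active = inhibition above the mean of all tested compounds plus 3 SD, set per campaign, cut at about 25% in these data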;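 also: 0% = DMSO with enzyme and 100% = buffer with substrate but no TDP2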
Target sequence (O95551 whole entry, looked up): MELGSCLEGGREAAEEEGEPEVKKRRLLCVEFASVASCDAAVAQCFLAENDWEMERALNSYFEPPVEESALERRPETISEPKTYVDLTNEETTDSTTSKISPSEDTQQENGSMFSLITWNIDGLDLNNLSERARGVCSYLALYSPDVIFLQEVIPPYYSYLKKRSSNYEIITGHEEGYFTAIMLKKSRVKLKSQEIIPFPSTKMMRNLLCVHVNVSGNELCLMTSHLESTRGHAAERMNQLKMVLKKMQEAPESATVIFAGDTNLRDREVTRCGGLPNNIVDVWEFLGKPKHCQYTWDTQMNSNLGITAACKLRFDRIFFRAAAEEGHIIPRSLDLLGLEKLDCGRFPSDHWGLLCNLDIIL
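Test system: Human TDP2 enzyme | Reagent: 5 mM T5PNP | Compound dosing: 12.8 µM single point, 1% DMSO | Incubation: Enzyme reaction with compound for 2 h at 37 °C | Technique: p-Nitrophenol epi absorbance | Read-out: % inhibition relative to enzyme-containing and enzyme-free wells | Benchmarks: High control without enzyme, low control DMSO plus TDP2 | Replicates: Singlicate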
UHRF1 binding = UHRF1 methylated DNA binding inhibitors, primary screen, counter-screen for MBD2 inhibitor project, biochemical, TR-FRET, human UHRF1, single concentration | E3 ubiquitin-protein ligase UHRF1 (Homo sapiens), Q96T88 | UHRF1 binding to methylated oligo | inhibition, % at 4.4 µM | 0.75% of 370,000 active | AID 687016, 2013; in the data active = inhibition above about 21%;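 also: UHRF1 SRA domain binding a hemimethylated CpG hairpin DNA probe; 0% = median of test compound wells and 100% = reference inhibitor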
LEDGF integ inh = blockers of LEDGF/p75-dependent integrase strand transfer – biochemical, TR-FRET, high throughput, primary screen. inhibition, % at 3.7 µM. AID 743269, 2014. TR-FRET IN-LEDGF/p75 DNA integration, Eu/Cy5. HIV-1 integrase (with human LEDGF/p75). 0.64% of 370,000 active;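 active = inhibition above the screen-wide mean plus 3 SD, cut at about 13% in these data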;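 also: signal is the Cy5 over europium emission ratio at 671 and 618 nm; 0% = plate median of compound wells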
NSD2 HMT inh = NSD2 histone methyltransferase inhibitors, primary screen, biochemical, AlphaScreen, single concentration, set 2 | NSD2 peptide methylation, 120 min | Histone-lysine N-methyltransferase NSD2 (Homo sapiens), O96028 | AID 743445, 2014 | inhibition, % at 12.5 µM | 0.54% of 310,000 active; in the data active = inhibition above about 50%
Casp6 inh = human caspase-6 inhibitors, primary screen, biochemical, VEID-R110 fluorescence, single point, set 2. inhibition, % at 12.5 µM. P55212. AID 686996, 2013. purified caspase-6, Z-VEID-R110 cleavage fluorescence. 0.53% of 350,000 active;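 active = mean inhibition across replicates at least about 35%, with every replicate also reaching that limit, limit read from the data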;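 also: 0% = median of neutral control wells and 100% = no fluorescence left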
Target sequence (P55212 24-179 limits assumed): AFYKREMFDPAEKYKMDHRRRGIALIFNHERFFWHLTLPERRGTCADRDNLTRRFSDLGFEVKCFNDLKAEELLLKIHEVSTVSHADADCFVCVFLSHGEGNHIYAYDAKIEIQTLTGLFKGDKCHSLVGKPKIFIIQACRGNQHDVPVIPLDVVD
Target sequence (P55212 194-293 limits assumed): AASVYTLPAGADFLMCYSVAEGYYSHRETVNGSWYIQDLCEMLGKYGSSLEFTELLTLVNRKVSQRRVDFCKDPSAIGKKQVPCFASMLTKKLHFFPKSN
Starred values were filed as active, the others as inactive; . = no result shown. The list is not random: actives were taken first. Their share in the collection is about 1.9%.

SMILES | MBD2 inh | TDP2 absorb | UHRF1 binding | LEDGF integ inh | NSD2 HMT inh | Casp6 inh
COc1ccc(S(=O)(=O)N(C)C[C@H]2Oc3ccc(NC(=O)Cn4cnnn4)cc3CC(=O)N([C@H](C)CO)C[C@@H]2C)cc1 | . | . | . | . | . | -1.0
C[C@H](CO)N1C[C@H](C)[C@H](CN(C)C(=O)Nc2ccccc2)Oc2ncccc2C1=O | . | . | . | . | . | 1.9
CC1=C(C(=O)N(C)C)CC(CC(=O)NCCN2CCOCC2)C(=O)N1CCCN1CCCC1=O (stereo not drawn) | 6.7 | 2.7 | 21.6* | 1.1 | . | -0.5
O=C1CC2(CCN(C(=O)c3ccc(F)cc3)CC2)Oc2ccccc21 | -2.6 | -6.3 | 1.9 | 40.1* | 1.4 | 2.4
CC(C)c1csc(CN2CCC(CO)(Cc3cccc(F)c3)CC2)n1 | 6.1 | -6.6 | 58.8* | -4.2 | 2.9 | 4.5
CCCNC(=O)N1C[C@@H](C)[C@H](OC)CN(C)C(=O)c2cc(NC(=O)CCC)ccc2OC[C@@H]1C | . | . | . | . | . | -1.4
COc1ccccc1C(=O)COC(=O)c1ccc(N(C)C)cc1 | 3.1 | -3.1 | 99.7* | 0.7 | 3.2 | -5.1
Cc1ccc(S(=O)(=O)N2C[C@@H]3[C@H](c4ccccc42)[C@H](CO)N3Cc2cccnc2)cc1 | . | . | . | . | . | 0.6
COc1cccc(C(=O)N2CCN(Cc3ccc(OC)cc3OC)CC2)c1 | 6.8 | 9.9 | 2.5 | 3.5 | -1.3 | 41.5*
CCOC(=O)C1=C(COC(=O)C2(C)CC2(Cl)Cl)NC(=O)NC1c1ccccc1 (stereo not drawn) | -6.6 | 5.6 | 29.3* | -0.7 | 1.0 | -6.7
C=CCNC(=O)c1ccc(-n2cccc2)cc1 | 10.5 | -2.5 | 23.8* | 1.8 | -4.4 | 1.0
CCOc1ccc(S(=O)(=O)N2CCCCC2)cc1NC(=O)Cc1ccsc1 | -2.8 | 3.6 | 0.6 | 6.3 | 0.3 | -0.8
O=C(COc1ccc(Cl)cc1Br)OCC(=O)c1ccc[nH]1 | -0.5 | 8.1 | 1.1 | -3.2 | 1.3 | 37.7*
CN(C)C(=O)C[C@H]1CC[C@@H]2[C@H](COC[C@H](O)CN2CC2CCCCC2)O1 | . | . | . | . | . | -0.6
C[C@@H]1CN([C@@H](C)CO)C(=O)c2cc(NC(=O)CCC(F)(F)F)ccc2O[C@@H]1CN(C)Cc1ccc(C(=O)Nc2ccccc2N)cc1 | . | . | . | . | . | 0.4
Cc1noc(C)c1NC(=O)N[C@H]1CC[C@H](CC(=O)N2CCCCC2)O[C@H]1CO | . | . | . | . | . | -0.6
COc1ccccc1S(=O)(=O)N[C@@H]1C=C[C@@H](CC(=O)N2CCOCC2)O[C@H]1CO | . | . | . | . | . | 52.6*
Cc1ccc2cc(CN(CC3CCCO3)S(=O)(=O)c3ccccc3)c3nnnn3c2c1 (stereo not drawn) | -6.4 | -2.5 | 20.8* | -2.3 | 1.5 | -1.1
O=C(C[C@H]1C[C@@H]2c3cc(NC(=O)c4cccnc4)ccc3O[C@@H]2[C@H](CO)O1)NCc1cc(F)ccc1F | . | . | . | . | . | 1.5
C[C@H](CO)N1C[C@H](C)[C@H](CN(C)C(=O)Nc2ccccc2)Oc2ccc(NC(=O)c3ccncc3)cc2CC1=O | . | . | . | . | . | 1.5
COc1cc(/C=N/Nc2ccc(Cl)c(C(=O)O)c2)ccc1OC(=O)c1ccco1 | 0.3 | 7.1 | -1.2 | 1.4 | 4.6 | 2.9
COc1ccccc1NC(=O)N1CCN(C)CC1 | 4.3 | 2.7 | 34.1* | -4.0 | 1.8 | -4.0
NS(=O)(=O)c1ccc(N=Nc2c[nH]c(=O)c(O)c2)cc1 | -20.2 | 23.2 | -10.4 | 8.9 | 43.6 | 88.7*
Nc1nonc1C(=O)N/N=C/c1ccc(Br)o1 | 0.7 | -2.0 | -0.6 | 0.3 | -2.1 | -1.1
CN(C)c1ccc(N2C(=O)CC(Nc3ccc(N4CCOCC4)cc3)C2=O)cc1 (stereo not drawn) | 2.6 | 1.2 | -1.8 | -0.7 | 2.5 | .
SMILES | MBD2 inh | TDP2 absorb | UHRF1 binding | LEDGF integ inh | NSD2 HMT inh | Casp6 inh
O=C(C[C@@H]1CC[C@@H](NC(=O)Nc2ccccc2)[C@@H](CO)O1)NCc1ccccn1 | . | . | . | . | . | -2.8
CN(Cc1cnn(C)c1)Cc1nc(-c2ccc(Cl)cc2)no1 | 1.5 | -9.5 | 1.6 | -5.3 | 2.9 | -0.7
CC(=O)NC1=C(N(C)C2CCS(=O)(=O)C2)C(=O)c2ccccc2C1=O (stereo not drawn) | -4.5 | 11.5 | -5.9 | 3.4 | 106.5* | 31.2
CCO/C=C1/C(=O)N(c2ccccc2OC)C(=O)c2ccccc21 | -8.0 | -0.4 | -4.4 | -7.1 | 3.2 | 37.7*
Cn1c2ccccc2c2cc(/C=N/NC(=O)c3cc(O)ccc3O)ccc21 | 5.8 | 11.3 | 11.3 | 41.9* | -1.0 | 48.2*
N#Cc1c(N)sc(=S)c2c1CCCCC2 | 10.0 | 10.8 | 21.1* | 19.2* | 37.1 | .
COCC(=O)Nc1c(C(=O)Nc2ccc3c(c2)OCO3)oc2ccccc12 | 1.8 | -4.7 | 51.3* | -0.4 | -9.8 | -0.2
CN(C)CC(=O)N[C@@H]1CC[C@@H](CCNC(=O)Nc2ccc(F)cc2)O[C@H]1CO | . | . | . | . | . | 5.3
O=S(=O)(c1ccc2nc(N3CCN(c4ccccc4)CC3)ccc2c1)N1CCCCC1 | 2.1 | -3.9 | 21.7* | -3.7 | 1.5 | .
COc1ccc2c(c1)c(CCN1C(=O)c3ccccc3C1=O)cn2C(=O)c1ccco1 | -2.4 | -0.4 | 0.4 | 0.1 | 1.1 | 37.7*
C[C@@H]1CN([C@@H](C)CO)C(=O)c2cc(NC(=O)C3CCCCC3)ccc2O[C@@H]1CN(C)C(=O)NC1CCCCC1 | . | . | . | . | . | -4.1
c1coc(-c2nc3c4ccccc4ccn3c2Cc2ccsc2)c1 | 7.0 | -7.5 | 21.7* | 5.2 | . | 15.5
N/C(=N\OC(=O)/C=C/c1ccc(Br)cc1)c1ccccn1 | 3.0 | 18.3 | 22.9* | 1.4 | -2.3 | .
Cc1cc(NS(=O)(=O)c2ccc(NC(=O)CSc3nnc(-c4ccc(Cl)cc4)n3Cc3ccco3)cc2)nc(C)n1 | -7.6 | 3.5 | -3.9 | 4.9 | 0.2 | .
Cc1cccc(S(=O)(=O)N2C[C@@H]3[C@H](c4ccccc42)[C@H](CO)N3C(=O)c2ccccc2)c1 | . | . | . | . | . | -0.6
C[C@@H]1CN([C@@H](C)CO)C(=O)c2cc(NC(=O)Nc3ccc4c(c3)OCO4)ccc2O[C@@H](C)CCCCO[C@@H]1CN(C)C(=O)C1CCCCC1 | . | . | . | . | . | -2.2
CCC(=O)N1CCc2cc(Br)cc(S(=O)(=O)NCCCN(C)Cc3ccccc3)c21 | 0.8 | 12.2 | 1.8 | -4.3 | 13.5 | -24.5
Cc1ccn2c(CNCCCn3cccn3)c(C(=O)N3CCCCCC3)nc2c1 | 0.4 | -0.7 | 1.6 | 1.4 | -1.1 | 2.4
COc1ccccc1NC(=O)/C(=C/c1cccc([N+](=O)[O-])c1)c1ccccc1 | -3.4 | -4.5 | 46.7* | -4.5 | -2.8 | .
